For series [1], the target named is T1, Advanced glycosylation end product-specific receptor (Homo sapiens, UniProt Q15109). As to the kind of experiment: Binding affinity to human recombinant biotinylated receptor for advanced glycation end product expressed in Escherichia coli DE3 after 1 min by surface plasmon resonance assay. The procedure, abridged:
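SPR with biotinylated RAGE captured to saturation on Neutravidin-coated chip channels, with a blank reference channel. Running buffer TBS (pH 7.4) with 0.05% Tween 20. Compounds serially diluted 50 to 3.1 μM in 2% DMSO, injected 1 min at 100 μL/min, then 400 s buffer dissociation. Responses reference-subtracted. Constants from a global Langmuir 1:1 fit.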

Series [2] relates to Mus musculus. As to the kind of experiment: Toxicity against transgenic mouse expressing PS1/APP swedish mutant assessed as lethality at 50 mg/kg/day, po administered for 3 months measured after 2 months. The class given is organism-based. More on the design: route oral. To be noted: in vivo, 1461 h. The procedure, abridged: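 Male APPsw/PS1 transgenic mice, 6 months old (n = 4−5), dosed by oral gavage at 50 mg/(kg·day) until 9 months of age. Lethality was recorded as a side effect during the study. Cognitive function (Y-maze spontaneous alternation) was assessed after 2 months of dosing.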

In series [3] the test system is Mus musculus. Kind of series: Procognitive activity in transgenic mouse expressing PS1/APP swedish mutant assessed as spontaneous alteration at 50 mg/kg/day, po administered for 3 months measured after 2 months by Y maze test (reference value: 50.95 +/- 10.8%). The class given is functional.
Series [4] relates to Mus musculus. Kind of series: Antialzheimer activity in transgenic mouse expressing PS1/APP swedish mutant assessed as insoluble amyloid beta (1 to 42) level per mg of protein in brain at 50 mg/kg/day, po for 3 months by ELISA (reference value: 513.73 +/- 219.56 ng per mg of protein). The format is functional.
The subject of series [5] is Mus musculus. As to the kind of experiment: Antialzheimer activity in transgenic mouse expressing PS1/APP swedish mutant assessed as soluble amyloid beta (1 to 42) level per mg of protein in brain at 50 mg/kg/day, po for 3 months by ELISA (reference value: 17.34 +/- 5.17 ng per mg of protein). The format is functional.
For series [6], the system named is Mus musculus. As to the kind of experiment: Antialzheimer activity in transgenic mouse expressing PS1/APP swedish mutant assessed as insoluble amyloid beta (1 to 40) level per mg of protein in brain at 50 mg/kg/day, po for 3 months by ELISA (reference value: 137.38+/- 58.13 ng per mg of protein). The format is functional.
Series [7] relates to Mus musculus. As to the kind of experiment: Antialzheimer activity in transgenic mouse expressing PS1/APP swedish mutant assessed as soluble amyloid beta (1 to 40) level per mg of protein in brain at 50 mg/kg/day, po for 3 months by ELISA (reference value: 8.66 +/- 1.81 ng per mg of protein). The class given is functional. A general note: In an ELISA, binding on a coated surface is turned into a signal by an enzyme label.

The test system of series [8] is Mus musculus. As to the kind of experiment: Inhibition of RAGE-mediated influx of human amyloid beta (1 to 42) into ICR mouse brain at 25 mg/kg, ip administered 20 mins prior to human amyloid beta (1 to 40)-injection measured after 30 mins by ELISA relative to control. The following applies: in the assay text read “human amyloid beta (1 to 42)-injection” for “human amyloid beta (1 to 40)-injection”, route intraperitoneal. The format is functional. The gist of the method:
(§1)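 Male ICR mice, 3 months old (n = 4), given test compound 25 mg/kg or vehicle ip. After 20 min, 200 μL of 25 μM human Aβ1−42 in PBS injected into the tail vein and left to circulate 30 min. Retro-orbital blood taken into EDTA tubes before sacrifice. Human Aβ measured in brain extracts (pg/mg protein) and plasma (ng/mL).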

The next series has as its system C6. As to the kind of experiment: Cytotoxicity against rat C6 cells at 0.1 to 10 uM after 18 hrs. The format is cell-based. To be noted: c6, 18 h.
The target of series [9] is Advanced glycosylation end product-specific receptor (Rattus norvegicus) (UniProt Q63495). Kind of series: Inhibition of receptor for advanced glycation end product binding to amyloid beta 42 in rat C6 cells assessed as NFkappaB activation at 0.1 to 10 uM after 18 hrs by reporter gene assay. The class given is cell-based.
Advanced glycosylation end product-specific receptor (Rattus norvegicus), sequence (Q63495 whole entry): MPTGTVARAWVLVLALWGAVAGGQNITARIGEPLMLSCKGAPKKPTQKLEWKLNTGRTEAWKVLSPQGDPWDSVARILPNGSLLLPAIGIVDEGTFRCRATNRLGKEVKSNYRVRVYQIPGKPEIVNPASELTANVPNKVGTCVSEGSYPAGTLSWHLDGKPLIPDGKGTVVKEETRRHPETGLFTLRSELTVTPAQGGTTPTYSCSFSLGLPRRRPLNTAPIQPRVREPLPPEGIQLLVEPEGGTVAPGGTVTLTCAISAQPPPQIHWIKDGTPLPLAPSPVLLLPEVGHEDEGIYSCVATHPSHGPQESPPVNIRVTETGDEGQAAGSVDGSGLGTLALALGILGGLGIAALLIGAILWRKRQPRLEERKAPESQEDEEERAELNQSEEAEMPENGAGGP
Series [10] addresses T1, Advanced glycosylation end product-specific receptor. Kind of series: Inhibition of human recombinant biotinylated receptor for advanced glycation end product expressed in Escherichia coli DE3 assessed as inhibition of binding to amyloid beta (1 to 42) after 60 mins by TMB-ELISA. The procedure, abridged:
(§2)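 Biotinylated human RAGE (1 μg, made in Origami2(DE3) with BirA) incubated on a streptavidin plate with oligomeric Aβ (10 μM stock pre-aggregated 24 h at 4 °C; 1 μL per well). Compound 20 μM in TBS-T/2.5% BSA, 60 min at ambient temperature. Bound Aβ detected with HRP-4G8 (1:1000) for 60 min, then TMB, read at 450 nm. Duplicates, mean ± SD.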

The target is the same in series [11]. Kind of series: Inhibition of human recombinant biotinylated receptor for advanced glycation end product expressed in Escherichia coli DE3 assessed as inhibition of binding to amyloid beta (1 to 42) at 20 uM after 60 mins by TMB-ELISA. The procedure, abridged: as §2
Series [12] deals with Mus musculus. As to the kind of experiment: Reduction in human amyloid beta (1 to 42) level in ICR mouse plasma at 25 mg/kg, ip administered 20 mins prior to human amyloid beta (1 to 40)-injection measured after 30 mins by ELISA relative to control. The class given is functional. More on the design: scale not given: the % may be the effect or the level left. The following applies: route intraperitoneal, in the assay text read “human amyloid beta (1 to 42)-injection” for “human amyloid beta (1 to 40)-injection”. The gist of the method:
as §1

Series [13] concerns Mus musculus. As to the kind of experiment: Inhibition of RAGE-mediated influx of human amyloid beta (1 to 42) into ICR mouse brain at 25 mg/kg, ip administered 20 mins prior to human amyloid beta (1 to 42)-injection measured after 30 mins by ELISA relative to control.

Calls of active or inactive are those of the source. The rule behind the calls is not given here.

T1 sequence (Q15109 whole entry): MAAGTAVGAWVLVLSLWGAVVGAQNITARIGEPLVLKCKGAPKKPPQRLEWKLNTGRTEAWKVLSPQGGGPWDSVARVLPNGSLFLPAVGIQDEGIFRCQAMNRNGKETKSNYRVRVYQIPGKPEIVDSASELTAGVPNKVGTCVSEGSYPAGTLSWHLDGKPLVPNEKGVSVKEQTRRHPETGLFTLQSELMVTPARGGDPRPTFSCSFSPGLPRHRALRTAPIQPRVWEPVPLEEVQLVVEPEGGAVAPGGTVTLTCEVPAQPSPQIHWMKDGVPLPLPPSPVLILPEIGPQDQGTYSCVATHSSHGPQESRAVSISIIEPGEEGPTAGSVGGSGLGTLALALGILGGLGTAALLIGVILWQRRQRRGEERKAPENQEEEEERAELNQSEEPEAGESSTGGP

As for `CCN(CC)CCOc1cccc(Nc2nc(-c3ccc(Cl)cc3)cc(-c3ccc(Cl)cc3)n2)c1`, the Activity result in [1] is “Dose-dependent effect”; with Mus musculus [2] it was “Non-toxic”; with Mus musculus [3], 63.6%; in the series on Mus musculus [4] it was 354 ng/mg; with Mus musculus [5], 12 ng/mg; with Mus musculus [6], 98.5 ng/mg. Also, the Activity was 6.25 ng/mg in the series with Mus musculus [7], “Non-toxic” with C6 and 3.7% in the series with Mus musculus [12]. Further, the Kd (in general, the concentration at which binding is half-saturated) in series [1] was found to be 102 µM. Moreover, the inhibition in vivo – broadly, the relative decrease from the control value, in per cent – at 25 mg/kg with Mus musculus [8] turned out to be 34.3%. In addition, the inhibition (usually the drop in the measured response relative to a control, in per cent) in series [9] is “Active”. Besides, the IC50 (commonly the concentration at which inhibition is half-maximal) in series [10] was 16.5 µM. In addition, the inhibition in series [11] worked out at 54%.

`CCN(CC)CCOc1cccc(Nc2nc(-c3ccc(Cl)cc3)cc(N3CCCCC3)n2)c1`: the inhibition in series [11] was determined as 17.1%. The same measure, in the same setting: the entry for `CCN(CC)CCCC(=O)Nc1nc(C)c(OCc2ccccc2)c(C)n1` is “inactive”; for `CCN(CC)CCOc1cccc(Nc2nc(C)cc(-c3ccc(Cl)cc3)n2)c1` it is 41.6%; for `CCN(CC)CCOc1cccc(Nc2nc(C)cc(C)n2)c1` it is 20.8%. The same measure, in the same setting: the figure for `CCN(CC)CCOc1ccc(Nc2nc(C)cc(N3CCCCC3)n2)cc1` is 43.3%; for `COc1c(C)nc(NC(=O)CCCO)nc1C` it is “inactive”.

For the compound `Cc1nc(NC(=O)CCCC(=O)O)nc(C)c1OCc1ccccc1`, the inhibition entry in series [11] was “inactive”. `CCN(CC)CCOc1ccc(Nc2nc(-c3ccc(Cl)cc3)cc(-c3ccc(Cl)cc3)n2)cc1`: in series [11], the inhibition is 33.6%. As to `CCN(CC)CCOc1ccc(Nc2nc(C)cc(-c3ccccc3)n2)cc1`, in series [11], the inhibition worked out at 33%. `CCN(CC)CCOc1ccc(Nc2nc(C)c(OCc3ccccc3)c(C)n2)cc1`: in [11], the inhibition amounted to 14.6%.

On to `CCN(CC)CCOc1ccc(Nc2nc(C)cc(C)n2)cc1`, for which the inhibition in series [11] is 16%. On the same count and under the same terms, the figure for `CCN(CC)CCOc1ccc(Nc2nc(C)cc(-c3ccc(OCc4ccc(Cl)cc4)cc3)n2)cc1` is 12.7%. On to `CCN(CC)CCOc1cccc(Nc2nc(-c3ccc(Cl)cc3)cc(N3CCOCC3)n2)c1`, for which the inhibition in series [11] came out at 3.1%. As to `COc1c(C)nc(NC(=O)CCCC(=O)O)nc1C`, the inhibition entry in [11] was “inactive”. On to `CCN(CC)CCOc1ccc(Nc2nc(C)cc(C3CCCCC3)n2)cc1`, for which the inhibition in series [11] stood at 30.6%.

For the compound `CCN(CC)CCOc1ccc(Nc2nc(C)cc(-c3ccc(Cl)cc3)n2)cc1`, the inhibition in [11] is 37.1%. On to `CCN(CC)CCOc1ccc(Nc2nc(C)cc(-c3ccc(OCCC4CCCCC4)cc3)n2)cc1`, for which, in series [11], the inhibition was found to be 32.7%. Consider `CCN(CC)CCOc1ccc(Nc2nc(C)cc(-c3ccc(OC4CCCCC4)cc3)n2)cc1`, for which, in [11], the inhibition worked out at 32.6%. For `Cc1nc(NC(=O)CCCO)nc(C)c1OCc1ccccc1`, the inhibition entry in [11] is “inactive”. As for `CCN(CC)CCOc1cccc(Nc2nc(C)cc(-c3ccc(OCCC4CCCCC4)cc3)n2)c1`, the Activity entry in the series on C6 is given as “Non-toxic”; in the series with Mus musculus [12], 5%. In addition, in series [9], the inhibition entry is “Active”. Besides, in series [11], the inhibition was determined as 49.6%. For the same compound, the inhibition in vivo at 25 mg/kg in the series on Mus musculus [13] is 12.1%.

Turning to `CCN(CC)CCOc1cccc(Nc2nc(C)cc(-c3ccc(OC4CCCCC4)cc3)n2)c1`, the inhibition in [11] stood at 45.6%. Take `CCN(CC)CCOc1cccc(Nc2nc(-c3ccc(Cl)cc3)cc(N3CCN(C)CC3)n2)c1`: in series [11], the inhibition is 4.5%. As for `CCN(CC)CCOc1ccc(Nc2nc(C)cc(Nc3ccccc3)n2)cc1`, the inhibition in series [11] was determined as 32.7%. In the case of `CCN(CC)CCOc1ccc(Nc2nc(C)cc(-c3ccc(OCCc4ccccc4)cc3)n2)cc1`, in series [11], the inhibition entry was “inactive”. The same measure, in the same setting: next, `CCN(CC)CCOc1cccc(Nc2nc(-c3ccc(Cl)cc3)cc(-n3cccc3)n2)c1`: 26.3%. On to `CCN(CC)CCOc1ccc(Nc2nc(C)cc(-c3ccc(Oc4ccc5ccccc5c4)cc3)n2)cc1`, for which, in [11], the inhibition was 21.4%. For `CCN(CC)CCCCNc1nc(C)c(OC)c(C)n1`, the inhibition result in series [11] was “inactive”.

Regarding `CCN(CC)CCOc1ccc(Nc2nc(C)cc(-c3ccc(Oc4ccc(Cl)cc4)cc3)n2)cc1`, the inhibition in series [11] stood at 21.1%.

With `CCN(CC)CCOc1ccc(Nc2nc(C)c(O)c(C)n2)cc1`, the inhibition in series [11] came out at 16.2%. On the same count and under the same terms, the entry for `CCN(CC)CCCC(=O)Nc1nc(C)c(O)c(C)n1` is “inactive”; for `CCN(CC)CCOc1ccc(Nc2nc(C)cc(-c3ccc(OCCc4ccc(Cl)cc4)cc3)n2)cc1` it is “inactive”.

With `CCN(CC)CCOc1cccc(Nc2nc(C)cc(-c3ccc(OC)cc3)n2)c1`, the inhibition in [11] worked out at 30.9%. With `CCN(CC)CCCCNc1nc(C)c(O)c(C)n1`, the inhibition result in series [11] was “inactive”. Consider `CCN(CC)CCOc1ccccc1Nc1nc(-c2ccc(Cl)cc2)cc(-c2ccc(Cl)cc2)n1`, for which the Activity entry in the series with C6 is listed as “Non-toxic”; in the series on Mus musculus [12], 2.8%. The inhibition result in series [9] is “Active”. Moreover, the IC50 in series [10] turned out to be 4.6 µM. Also, in series [11], the inhibition is 70.8%. The same compound returned an inhibition in vivo at 25 mg/kg with Mus musculus [13] of 18.3%. With `CCN(CC)CCCCNc1nc(C)c(OCc2ccccc2)c(C)n1`, in series [11], the inhibition result was “inactive”. Consider `CCN(CC)CCOc1ccccc1Nc1nc(C)cc(-c2ccc(Cl)cc2)n1`, for which, in [11], the inhibition came out at 47.2%. With `CCN(CC)CCCC(=O)Nc1nc(C)c(OC)c(C)n1`, in [11], the inhibition entry was “inactive”. Take `CCN(CC)CCOc1ccc(Nc2nc(C)cc(-c3ccc(OC)cc3)n2)cc1`: the inhibition in series [11] amounted to 31.7%.
